Results reported in ChEMBL document CHEMBL2086296, “Synthesis of novel quinoline-2-one based chalcones of potential anti-tumor activity” (Eur J Med Chem, 2012).

Assays:
COLO 205 = test: Cytotoxicity against human COLO205 cells after 24 hrs by SRB assay; assay type: cell-based; settings: colo 205, 24 h
How it was run: (§1)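 NCI 60-cell screen. Cells grown in RPMI 1640 with 5% FBS and 2 mM L-glutamine, seeded at 5,000–40,000 cells/well, preincubated 24 h at 37 °C in 5% CO2. Drug stock in DMSO, diluted in medium with gentamicin; five final concentrations, 100, 10, 1.0, 0.1 and […]. Time-zero plates were TCA-fixed. Protein read by SRB staining; GI50, TGI and LC50 taken relative to time-zero.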

OVCAR-3 = test: Cytotoxicity against human OVCAR3 cells after 24 hrs by SRB assay; assay type: functional; settings: OVCAR-3, 24 h
How it was run: (§2)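 NCI 60-line screen. Cells in RPMI 1640 with 5% FBS and 2 mM L-glutamine, seeded at 5,000–40,000 cells/well by doubling time, then incubated 24 h at 37 °C, 5% CO2 before dosing. Time-zero plates fixed with TCA at drug addition. DMSO stocks diluted in medium with gentamicin to five concentrations, […]. Protein read by SRB staining. GI50, TGI and LC50 derived relative to control and time-zero.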

SK-OV-3 = test: Cytotoxicity against human SKOV3 cells after 24 hrs by SRB assay; assay type: functional; settings: SK-OV-3, 24 h; how it was run: as §2
SK-MEL-28 [1] = test: (§3) Cytotoxicity against human SK-MEL-28 cells after 24 hrs by SRB assay; assay type: functional; settings: SK-MEL-28, 24 h; how it was run: as §2
NCI-H322M [2] = test: (§4) Cytotoxicity against human NCI-H322M cells after 24 hrs by SRB assay; assay type: functional; how it was run: as §2
NCI-H322M [3] = test: as §4; assay type: cell-based; how it was run: as §1
SF-295 = test: Cytotoxicity against human SF295 cells after 24 hrs by SRB assay; assay type: cell-based; settings: sf-295, 24 h; how it was run: as §1
UACC-62 = test: Cytotoxicity against human UACC62 cells after 24 hrs by SRB assay; assay type: functional; settings: UACC-62, 24 h
How it was run: (§5)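 NCI 60-cell screen. Cells are grown in RPMI 1640 with 5% FBS and 2 mM L-glutamine and seeded at 5,000–40,000 cells/well according to doubling time. They are preincubated 24 h at 37 °C in 5% CO2, and Tz plates are TCA-fixed at drug addition. Drug stock is in DMSO, diluted in medium with gentamicin, and tested at five concentrations (100, 10, 1.0, 0.1, […]). Protein is read by SRB staining. GI50, TGI and LC50 are derived relative to time-zero and control wells.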

HL-60 = test: Cytotoxicity against human HL60 cells after 24 hrs by SRB assay; assay type: functional; settings: HL-60, 24 h; how it was run: as §2
SF-539 = test: Cytotoxicity against human SF539 cells after 24 hrs by SRB assay; assay type: functional; settings: SF-539, 24 h; how it was run: as §2
M14 [4] = test: (§6) Cytotoxicity against human M14 cells after 24 hrs by SRB assay; assay type: functional; settings: M14, 24 h; how it was run: as §2
U-251 = test: Cytotoxicity against human U251 cells after 24 hrs by SRB assay; assay type: cell-based; settings: u-251, 24 h
How it was run: (§7)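 NCI 60-cell-line screen: cells grown in RPMI 1640 with 5% FBS and 2 mM L-glutamine, seeded at 5,000–40,000 cells/well by doubling time, and preincubated 24 h at 37 °C in 5% CO2. Time-zero plates were TCA-fixed. DMSO stocks were diluted in medium with gentamicin to five concentrations (100, 10, 1.0, 0.1, […]). Protein was read by SRB, and GI50, TGI and LC50 were derived against time-zero.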

HCT-116 = test: Cytotoxicity against human HCT116 cells after 24 hrs by SRB assay; assay type: cell-based; settings: hct-116, 24 h; how it was run: as §1
A549 = test: Cytotoxicity against human A549 cells after 24 hrs by SRB assay; assay type: functional; settings: A549, 24 h; how it was run: as §2
EKVX = test: Cytotoxicity against human EKVX cells after 24 hrs by SRB assay; assay type: functional; how it was run: as §2
TK-10 = test: Cytotoxicity against human TK10 cells after 24 hrs by SRB assay; assay type: functional; settings: TK-10, 24 h; how it was run: as §5
OVCAR-5 = test: Cytotoxicity against human OVCAR5 cells after 24 hrs by SRB assay; assay type: cell-based; settings: ovcar-5, 24 h; how it was run: as §1
M14 [5] = test: as §6; assay type: cell-based; settings: m14, 24 h; how it was run: as §1
[6] = Cytotoxicity against human Hs 578T cells after 24 hrs by SRB assay; assay type: functional; how it was run: as §2
UACC-257 [7] = test: (§8) Cytotoxicity against human UACC257 cells after 24 hrs by SRB assay; assay type: cell-based; settings: uacc-257, 24 h; how it was run: as §7
SW-620 = test: Cytotoxicity against human SW620 cells after 24 hrs by SRB assay; assay type: cell-based; settings: sw-620, 24 h; how it was run: as §7
NCI-H23 = test: Cytotoxicity against human NCI-H23 cells after 24 hrs by SRB assay; assay type: functional; settings: NCI-H23, 24 h; how it was run: as §2
BT-549 = test: Cytotoxicity against human BT549 cells after 24 hrs by SRB assay; assay type: cell-based; settings: bt-549, 24 h; how it was run: as §1
Malme-3M [8] = test: (§9) Cytotoxicity against human MALME-3M cells after 24 hrs by SRB assay; assay type: functional; how it was run: as §2
NCI-H226 = test: Cytotoxicity against human NCI-H226 cells after 24 hrs by SRB assay; assay type: cell-based; settings: nci-h226, 24 h; how it was run: as §1
SK-MEL-5 = test: Cytotoxicity against human SK-MEL-5 cells after 24 hrs by SRB assay; assay type: cell-based; settings: sk-mel-5, 24 h; how it was run: as §1
HCC 2998 = test: Cytotoxicity against human HCC2998 cells after 24 hrs by SRB assay; assay type: functional; settings: HCC 2998, 24 h; how it was run: as §2
UO-31 [9] = test: (§10) Cytotoxicity against human UO31 cells after 24 hrs by SRB assay; assay type: functional; settings: UO-31, 24 h; how it was run: as §5
CAKI-1 [10] = test: (§11) Cytotoxicity against human CAKI-1 cells after 24 hrs by SRB assay; assay type: cell-based; settings: caki-1, 24 h; how it was run: as §1
MDA-MB-435 = test: Cytotoxicity against human MDA-MB-435 cells after 24 hrs by SRB assay; assay type: functional; settings: MDA-MB-435, 24 h; how it was run: as §2
LOX IMVI = test: Cytotoxicity against human LOXIMVI cells after 24 hrs by SRB assay; assay type: functional; how it was run: as §2
IGROV-1 [11] = test: (§12) Cytotoxicity against human IGROV1 cells after 24 hrs by SRB assay; assay type: cell-based; settings: igrov-1, 24 h; how it was run: as §1
UACC-257 [12] = test: as §8; assay type: functional; settings: UACC-257, 24 h; how it was run: as §5
IGROV-1 [13] = test: as §12; assay type: functional; settings: IGROV-1, 24 h; how it was run: as §2
Malme-3M [14] = test: as §9; assay type: cell-based; how it was run: as §1
UO-31 [15] = test: as §10; assay type: cell-based; settings: uo-31, 24 h; how it was run: as §7
CAKI-1 [16] = test: as §11; assay type: functional; settings: CAKI-1, 24 h; how it was run: as §2
SK-MEL-28 [17] = test: as §3; assay type: cell-based; settings: sk-mel-28, 24 h; how it was run: as §1

O=C(/C=C/c1cc2ccccc2[nH]c1=O)c1ccc(Cl)cc1
LC50 (COLO 205): > 100 µM | GI50 (OVCAR-3): 5.9 µM | TGI (OVCAR-3): 30.9 µM | TGI (SK-OV-3): > 100 µM | GI50 (SK-MEL-28 [1]): 17.7 µM | TGI (SK-MEL-28 [1]): 72.5 µM | GI50 (NCI-H322M [2]): 13.4 µM | TGI (NCI-H322M [2]): 79 µM | LC50 (NCI-H322M [3]): > 100 µM | LC50 (SF-295): > 100 µM | GI50 (UACC-62): 5.71 µM | TGI (UACC-62): 54.3 µM | GI50 (HL-60): 2.47 µM | TGI (HL-60): > 100 µM | GI50 (SF-539): 2.07 µM | TGI (SF-539): 8.02 µM | GI50 (M14 [4]): 7.54 µM | TGI (M14 [4]): 39.7 µM | LC50 (U-251): 39.7 µM | LC50 (HCT-116): 66.5 µM | GI50 (A549): 7.24 µM | TGI (A549): > 100 µM | GI50 (EKVX): 4.92 µM | TGI (EKVX): > 100 µM | GI50 (TK-10): 5.05 µM | TGI (TK-10): 20.8 µM | LC50 (OVCAR-5): > 100 µM | LC50 (M14 [5]): > 100 µM | GI50 [6]: 11.1 µM | TGI [6]: > 100 µM | LC50 (UACC-257 [7]): > 100 µM | LC50 (SW-620): 56.6 µM | GI50 (NCI-H23): 5.37 µM | TGI (NCI-H23): 93.3 µM | LC50 (BT-549): 97.6 µM | GI50 (Malme-3M [8]): 9.42 µM | TGI (Malme-3M [8]): 35.3 µM | LC50 (NCI-H226): > 100 µM | LC50 (SK-MEL-5): > 100 µM | GI50 (HCC 2998): 6.55 µM | TGI (HCC 2998): 22.3 µM | GI50 (UO-31 [9]): 5.27 µM | TGI (UO-31 [9]): > 100 µM | LC50 (CAKI-1 [10]): 6.8 µM | GI50 (MDA-MB-435): 2.83 µM | TGI (MDA-MB-435): 13.1 µM | GI50 (LOX IMVI): 3.26 µM | TGI (LOX IMVI): 22.1 µM | LC50 (IGROV-1 [11]): 50.7 µM | GI50 (UACC-257 [12]): 7.78 µM | TGI (UACC-257 [12]): 46.9 µM | GI50 (IGROV-1 [13]): 3.71 µM | TGI (IGROV-1 [13]): 14.7 µM | LC50 (Malme-3M [14]): > 100 µM | LC50 (UO-31 [15]): > 100 µM | GI50 (CAKI-1 [16]): 1.6 µM | TGI (CAKI-1 [16]): 3.3 µM | LC50 (SK-MEL-28 [17]): > 100 µM
